Experimental data taken from ChEMBL document CHEMBL1132288, “Synthesis and in vitro pharmacology of a series of new chiral histamine H3-receptor ligands: 2-(R and S)-Amino-3-(1H-imidazol-4(5)-yl)propyl ether derivatives” (J Med Chem, 1999).
Calls of active or inactive are those of the source. The calls are words filed in the database; no cut-off is given here.

What was measured:
[1] = molecular target: Histamine H3 receptor (Rattus norvegicus) (UniProt Q9QYN8); conditions: 10e-8 M
[2] = molecular target: Histamine H3 receptor (Rattus norvegicus) (UniProt Q9QYN8); conditions: Striatum; 10e-8 M
Histamine H3 receptor [3] = molecular target: T1, Histamine H3 receptor (Rattus norvegicus, UniProt Q9QYN8); test: Binding affinity of compound against Histamine H3 receptor
Method in brief: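 Displacement of the radioligand [3H]R-(α)-methylhistamine from the histamine H3 receptor in an in vitro receptor binding assay.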

[4] = molecular target: Histamine H3 receptor (Rattus norvegicus) (UniProt Q9QYN8); conditions: filed as antagonist, 10e-6 M
[5] = molecular target: Histamine H3 receptor (Rattus norvegicus) (UniProt Q9QYN8); conditions: filed as antagonist; 10e-5 M
[6] = molecular target: Histamine H3 receptor (Rattus norvegicus) (UniProt Q9QYN8); conditions: Striatum; filed as antagonist; 10e-5 M
[7] = molecular target: Histamine H3 receptor (Rattus norvegicus) (UniProt Q9QYN8); conditions: Striatum, filed as antagonist, 10e-6 M
[8] = molecular target: Histamine H3 receptor (Rattus norvegicus) (UniProt Q9QYN8); test: Binding affinity for Histamine H3 receptor
Method in brief: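 Affinity for the H3 receptor measured in an in vitro binding assay by displacement of the radioligand [3H]R-(α)-methylhistamine.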

[9] = molecular target: Histamine H3 receptor (Rattus norvegicus) (UniProt Q9QYN8); conditions: Striatum; filed as antagonist; 10e-6 M
[10] = molecular target: Histamine H3 receptor (Rattus norvegicus) (UniProt Q9QYN8); conditions: filed as antagonist
[11] = molecular target: Histamine H3 receptor (Rattus norvegicus) (UniProt Q9QYN8); conditions: filed as antagonist; remark: listed apart in the source
[12] = molecular target: Histamine H3 receptor (Rattus norvegicus) (UniProt Q9QYN8); conditions: filed as antagonist; 10e-6 M
[13] = molecular target: Histamine H3 receptor (Rattus norvegicus) (UniProt Q9QYN8); test: Agonistic activity, Histamine H3 receptor dependent activation of G-proteins with GTP gamma-[35S] autoradiography of rat striatal tissue sections. at 10e-5 M conc.; half-maximal response; type: functional; conditions: filed as partial agonist
Method in brief: (§1)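 Rat brain tissue sections were incubated with the test compound at the stated concentrations together with GTPγ[35S], then washed and dried. Film autoradiograms were digitized and quantified against [14C] standards. Responses were read from cerebral cortex and striatum, four animals per region, with cerebellum (no H3 receptors) as a nonspecific-effect control.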

[14] = molecular target: Histamine H3 receptor (Rattus norvegicus) (UniProt Q9QYN8); test: Agonistic activity, Histamine H3 receptor dependent activation of G-proteins with GTP gamma-[35S] autoradiography of rat cortical tissue sections. at 10e-5 M conc.; weak response (between half-maximal and basal; type: functional; conditions: filed as partial agonist
Method in brief: as §1

[15] = molecular target: Histamine H3 receptor (Rattus norvegicus) (UniProt Q9QYN8); test: Agonistic activity, Histamine H3 receptor dependent activation of G-proteins with GTP gamma-[35S] autoradiography of rat striatal tissue sections. at 10e-5 M conc.;no response above basal; type: functional
Method in brief: as §1

[16] = molecular target: Histamine H3 receptor (Rattus norvegicus) (UniProt Q9QYN8); test: Agonistic activity, Histamine H3 receptor dependent activation of G-proteins with GTP gamma-[35S] autoradiography of rat cortical tissue sections. at 10e-5 M conc.;no response above basal; type: functional
Method in brief: as §1

[17] = molecular target: Histamine H3 receptor (Rattus norvegicus) (UniProt Q9QYN8); test: Agonistic activity, Histamine H3 receptor dependent activation of G-proteins with GTP gamma-[35S] autoradiography of rat cortical tissue sections. at 10e-5 M conc.; half-maximal response; type: functional; conditions: filed as partial agonist
Method in brief: as §1

[18] = molecular target: Histamine H3 receptor (Rattus norvegicus) (UniProt Q9QYN8); test: Agonistic activity, Histamine H3 receptor dependent activation of G-proteins with GTP gamma-[35S] autoradiography of rat cortical tissue sections. at 10e-5 M conc.; maximal response; type: functional; conditions: filed as agonist
Method in brief: as §1

[19] = molecular target: Histamine H3 receptor (Rattus norvegicus) (UniProt Q9QYN8); test: Agonistic activity, Histamine H3 receptor dependent activation of G-proteins with GTP gamma-[35S] autoradiography of rat striatal tissue sections. at 10e-5 M conc.; maximal response; type: functional; conditions: filed as agonist
Method in brief: as §1

[20] = molecular target: Histamine H3 receptor (Rattus norvegicus) (UniProt Q9QYN8); test: Agonistic activity, Histamine H3 receptor dependent activation of G-proteins with GTP gamma-[35S] autoradiography of rat cortical tissue sections. at 10e-5 M conc; maximal response; type: functional; conditions: filed as agonist
Method in brief: as §1

[21] = molecular target: Histamine H3 receptor (Rattus norvegicus) (UniProt Q9QYN8); conditions: Striatum, 10e-5 M
[22] = molecular target: Histamine H3 receptor (Rattus norvegicus) (UniProt Q9QYN8); conditions: filed as antagonist; 10e-5 M; remark: listed apart in the source
[23] = molecular target: Histamine H3 receptor (Rattus norvegicus) (UniProt Q9QYN8); conditions: filed as antagonist; 10e-8 M
[24] = molecular target: Histamine H3 receptor (Rattus norvegicus) (UniProt Q9QYN8); conditions: Striatum; filed as antagonist; 10e-8 M
[25] = molecular target: Histamine H3 receptor (Rattus norvegicus) (UniProt Q9QYN8); test: Agonistic activity, H3-receptor dependent activation of G-proteins with GTP gamma-[35S] autoradiography of rat striatal tissue sections. at 10e-5 M conc.; maximal response; type: functional; conditions: filed as agonist
Method in brief: as §1

[26] = molecular target: Histamine H3 receptor (Rattus norvegicus) (UniProt Q9QYN8); test: Agonistic activity, H3-receptor dependent activation of G-proteins with GTP gamma-[35S] autoradiography of rat cortical tissue sections. at 10e-5 M conc.; maximal response; type: functional; conditions: filed as agonist
Method in brief: as §1

Histamine H3 receptor [27] = molecular target: T1, Histamine H3 receptor; test: PKi was measured by Histamine H3 receptor binding assay (N-alpha-MeHA) on rat cerebral cortex.; type: tissue-based
Method in brief: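 Affinity measured by displacement of the radioligand [3H]R-(α)-methylhistamine in an in vitro H3-receptor binding assay.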

[28] = molecular target: Histamine H3 receptor (Rattus norvegicus) (UniProt Q9QYN8); conditions: filed as antagonist; 10e-6 M; remark: listed apart in the source
[29] = molecular target: Histamine H3 receptor (Rattus norvegicus) (UniProt Q9QYN8); conditions: filed as agonist; 10e-5 M

T1 sequence (Q9QYN8 whole entry): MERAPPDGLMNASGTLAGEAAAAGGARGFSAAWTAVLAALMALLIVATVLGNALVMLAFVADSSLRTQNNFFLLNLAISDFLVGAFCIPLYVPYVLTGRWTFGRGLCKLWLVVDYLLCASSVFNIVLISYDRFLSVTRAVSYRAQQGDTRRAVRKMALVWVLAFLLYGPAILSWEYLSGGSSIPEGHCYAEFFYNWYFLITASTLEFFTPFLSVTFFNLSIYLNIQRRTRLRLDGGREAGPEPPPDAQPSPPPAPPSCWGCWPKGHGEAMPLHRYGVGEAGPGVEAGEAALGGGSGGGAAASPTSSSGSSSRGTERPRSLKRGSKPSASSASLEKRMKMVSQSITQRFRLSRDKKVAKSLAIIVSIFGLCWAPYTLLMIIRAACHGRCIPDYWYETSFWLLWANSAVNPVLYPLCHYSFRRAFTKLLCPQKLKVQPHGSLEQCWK
Histamine H3 receptor (Rattus norvegicus), sequence (Q9QYN8 whole entry): as above

Ic1ccc(COCCCc2c[nH]cn2)cc1.NCCc1c[nH]cn1
Antagonist activity [1]: inactive
Antagonist activity [2]: inactive

N[C@H](/C=C/[C@@H]1C[C@H]1c1c[nH]cn1)CC1CCCCC1
Ki (Histamine H3 receptor [3]): 0.398 nM

N[C@@H]1C[C@H]1c1cnc[nH]1 [VUF-5296]
Ki (Histamine H3 receptor [3]): 3.16 nM

NCCc1c[nH]cn1.N[C@@H](COCC1CCCCC1)Cc1c[nH]cn1
Antagonist activity [4]: Antagonist
Antagonist activity [5]: Antagonist
Antagonist activity [6]: Antagonist
Antagonist activity [7]: Antagonist

NCCc1c[nH]cn1.N[C@H](COCc1ccccc1)Cc1c[nH]cn1
Antagonist activity [4]: Antagonist
Antagonist activity [5]: Antagonist
Antagonist activity [6]: Antagonist
Antagonist activity [7]: Antagonist

C[C@H](c1c[nH]cn1)[C@@H](C)N
pD2 [8]: 8.5

C[C@@H]1NCC[C@H]1c1c[nH]cn1
pD2 [8]: 7.1

C[C@H]1NCC[C@@H]1c1c[nH]cn1
pD2 [8]: 7.1

NCCc1c[nH]cn1.N[C@H](COCc1ccc(I)cc1)Cc1c[nH]cn1
Antagonist activity [9]: Partial antagonist
Antagonist activity [10]: Partial antagonist
Antagonist activity [11]: Partial antagonist
Antagonist activity [12]: Partial antagonist

N=C(N)SCCc1c[nH]cn1
pD2 [8]: 8.1

N[C@H](COCc1ccccc1)Cc1c[nH]cn1
Agonistic activity [13]: Partial agonist
Agonistic activity [14]: Partial agonist

N[C@@H](COCc1ccccc1)Cc1c[nH]cn1
Agonistic activity [15]: inactive
Agonistic activity [16]: inactive

C[C@H](N)[C@@H](C)c1c[nH]cn1
pD2 [8]: 6.5

C[C@@H](N)Cc1c[nH]cn1
pD2 [8]: 8.4

N[C@@H](COCc1ccc(Br)cc1)Cc1c[nH]cn1
Agonistic activity [13]: Partial agonist
Agonistic activity [17]: Partial agonist

N[C@@H](Cc1ccccc1)C(=O)NCCc1c[nH]cn1
Ki (Histamine H3 receptor [3]): 100 nM

N[C@@H](Cc1ccccc1)C(=O)N[C@H]1C[C@@H]1c1c[nH]cn1
Ki (Histamine H3 receptor [3]): 20 nM

N[C@H](COCC1CCCCC1)Cc1c[nH]cn1
Agonistic activity [18]: Agonist
Agonistic activity [19]: Agonist

N[C@H](/C=C\[C@@H]1C[C@H]1c1c[nH]cn1)CC1CCCCC1
Ki (Histamine H3 receptor [3]): 100 nM

N[C@@H](COCC1CCCCC1)Cc1c[nH]cn1
Agonistic activity [19]: Agonist
Agonistic activity [20]: Agonist

c1nc(CC2CCNCC2)c[nH]1
pD2 [8]: 8

N=C(N)CCCc1c[nH]cn1
pD2 [8]: 9

N=C(NCc1ccc(Cl)cc1)SCCCc1c[nH]cn1.NCCc1c[nH]cn1
Antagonist activity [1]: inactive
Antagonist activity [2]: inactive

N[C@H](COCc1ccc(Br)cc1)Cc1c[nH]cn1
Agonistic activity [13]: Partial agonist
Agonistic activity [17]: Partial agonist

N[C@H](Cc1ccccc1)C(=O)NCCc1c[nH]cn1
Ki (Histamine H3 receptor [3]): > 10000 nM

CNCCc1cnc[nH]1
pD2 [8]: 7.7

NCCc1c[nH]cn1.N[C@@H](COCc1ccc(Br)cc1)Cc1c[nH]cn1
Antagonist activity [4]: Antagonist
Antagonist activity [21]: Partial agonist
Antagonist activity [22]: Partial antagonist
Antagonist activity [7]: Antagonist

NCCc1c[nH]cn1.S=C(NC1CCCCC1)N1CCC(c2c[nH]cn2)CC1
Antagonist activity [23]: Agonist
Antagonist activity [24]: Antagonist

NCCc1c[nH]cn1.N[C@H](COCc1ccc(Br)cc1)Cc1c[nH]cn1
Antagonist activity [4]: Antagonist
Antagonist activity [21]: Partial agonist
Antagonist activity [22]: Partial antagonist
Antagonist activity [7]: Antagonist

N[C@H](COCc1ccc(I)cc1)Cc1c[nH]cn1
Agonistic activity [15]: inactive
Agonistic activity [16]: inactive

NCCc1c[nH]cn1.N[C@@H](COCc1ccc(I)cc1)Cc1c[nH]cn1
Antagonist activity [4]: Antagonist
Antagonist activity ([21]; filed as antagonist): Partial agonist
Antagonist activity [22]: Partial antagonist
Antagonist activity [7]: Antagonist

NCCc1c[nH]cn1.N[C@@H](COCc1ccccc1)Cc1c[nH]cn1
Antagonist activity [4]: Antagonist
Antagonist activity [5]: Antagonist
Antagonist activity [6]: Antagonist
Antagonist activity [7]: Antagonist

CC(C)(C)CCC#C[C@@H]1C[C@H]1c1c[nH]cn1 [CIPRALISANT]
Ki (Histamine H3 receptor [3]): 0.126 nM
pD2 [8]: 8.5

NCCCCCc1c[nH]cn1
Agonistic activity [25]: Agonist
Agonistic activity [26]: Agonist

N[C@H]1C[C@@H]1c1c[nH]cn1 [VUF-5297]
Ki (Histamine H3 receptor [3]): 25.1 nM

N[C@@H](COCc1ccc(I)cc1)Cc1c[nH]cn1
Agonistic activity [15]: inactive
Agonistic activity [16]: inactive

NCCc1c[nH]cn1.N[C@H](COCC1CCCCC1)Cc1c[nH]cn1
Antagonist activity [4]: Antagonist
Antagonist activity [5]: Antagonist
Antagonist activity [6]: Antagonist
Antagonist activity [7]: Antagonist

c1ccc(COCCCc2c[nH]cn2)cc1 [PROXYFAN]
Ki (Histamine H3 receptor [27]): 5.01 nM

N[C@@H](Cc1ccccc1)C(=O)N[C@@H]1C[C@H]1c1c[nH]cn1
pD2 [8]: 8.7

NCCc1c[nH]cn1
Antagonist activity [28]: Antagonist
pD2 [8]: 7.2
Agonistic activity [18]: Agonist
Agonistic activity [19]: Agonist
Agonist activity [29]: Agonist
